Each structure is given as a SMILES string. Bounds are passed on as bounds.

Common to all, as to assay type: functional, cell-based
The subject of test [1] is NCI-H460. The test is described as follows: Antitumor activity against human NCI-H460 cells by SRB colorimetric assay. The essentials:
(§1)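 NCI sulforhodamine B colorimetric growth assay in 96-well plates. Each compound tested at four concentrations in 10-fold dilutions. Doxorubicin as positive control. IC50 taken from concentration–response curves as the concentration giving 50% reduction in cell growth versus untreated control cells.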
Background: In SRB staining, fixed cells bind dye roughly in proportion to their protein.

The nature of test [2]: Antitumor activity against human PCO3 cells by SRB colorimetric assay. The essentials:
as §1

The subject of test [3] is K562. Description: Antitumor activity against human K562 cells by SRB colorimetric assay. The essentials:
as §1

For test [4], the system named is MCF7. Description: Antitumor activity against human MCF7 cells by SRB colorimetric assay. The method, boiled down: as §1
Test [5] concerns 786-0. Description: Antitumor activity against human 786-0 cells by SRB colorimetric assay. The method, boiled down:
as §1

Test [6] concerns OVCAR. Description: Antitumor activity against human OVCAR cells by SRB colorimetric assay. The method, boiled down:
as §1

The subject of test [7] is UACC-62. Description: Antitumor activity against human UACC62 cells by SRB colorimetric assay. The method, boiled down: as §1
Test [8] deals with HT-29. The test is described as follows: Antitumor activity against human HT-29 cells by SRB colorimetric assay. The essentials: as §1

For `O=C(N/N=C/c1ccccc1Cl)c1cc2c([nH]c3ccccc32)c(-c2cccc([N+](=O)[O-])c2)n1`, the IC50 in test [1] was 28.9 µM; in test [2] it was 16.6 µM; in test [3] it was 68.1 µM; in test [4], 14.1 µM; in test [5], 17 µM; in test [6] it was over 100 µM. For the same compound, the IC50 stood at 35.7 µM in test [7] and 15.3 µM in test [8].
In the case of `O=C(NN=C1CCCC1)c1cc2c([nH]c3ccccc32)c(-c2ccc(O)cc2)n1`, the IC50 in test [1] is over 100 µM; in test [2], over 100 µM; in test [3], over 100 µM; in test [4], 78.1 µM; in test [5], over 100 µM; in test [6], over 100 µM. The IC50 in test [7] and in test [8] was over 100 µM throughout.
On to `COc1ccc(-c2nc(C(=O)NN=C3CCCCC3)cc3c2[nH]c2ccccc23)cc1`, for which the IC50 was determined as 20.2 µM in test [1]; 10.3 µM in test [2]; 10.3 µM in test [3]; 9.14 µM in test [4]; 18.6 µM in test [5]; 12.8 µM in test [6]. Besides, the IC50 in test [7] was found to be 11.7 µM; in test [8] it was 14 µM.
Consider `O=C(N/N=C/c1ccccc1Cl)c1cc2c([nH]c3ccccc32)c(-c2ccc([N+](=O)[O-])cc2)n1`, for which the IC50 in test [1] was determined as 38.1 µM; in test [2], 18 µM; in test [3], 6.35 µM; in test [4] it was 18 µM; in test [5], 2.75 µM; in test [6], 4.55 µM. Further, the IC50 in test [7] came to 2.53 µM; in test [8] it was 3.85 µM.
Take `O=C(NN=C1CCCC1)c1cc2c([nH]c3ccccc32)c(-c2cccc([N+](=O)[O-])c2)n1`: the IC50 in test [1], in test [2], in test [3], in test [4], in test [5] and in test [6] was over 100 µM each time. In addition, the IC50 in test [7] and in test [8] was over 100 µM throughout.
As for `O=C(NN=C1CCCCC1)c1cc2c([nH]c3ccccc32)c(-c2ccc([N+](=O)[O-])cc2)n1`, the IC50 was over 100 µM in test [1]; over 100 µM in test [2]; over 100 µM in test [3]; 25.6 µM in test [4]; 72.8 µM in test [5]; over 100 µM in test [6]. Further, the IC50 in test [7] and in test [8] was over 100 µM each time.
As to `COc1ccc(-c2nc(C(=O)NN=C3CCCC3)cc3c2[nH]c2ccccc23)cc1O`, the IC50 in test [1] is over 100 µM; in test [2], over 100 µM; in test [3], over 100 µM; in test [4], over 100 µM; in test [5], 97 µM; in test [6], over 100 µM. Moreover, in test [7], the IC50 is over 100 µM.
For the compound `CN(C)c1ccc(-c2nc(C(=O)NN=C3CCCCC3)cc3c2[nH]c2ccccc23)cc1`, the IC50 in test [1], in test [2], in test [3], in test [4], in test [5] and in test [6] was over 100 µM in each case. Further, in test [7], the IC50 is over 100 µM.
For the compound `CN(C)c1ccc(/C=N/NC(=O)c2cc3c([nH]c4ccccc43)c(-c3ccc(O)cc3)n2)cc1`, the IC50 in test [1] was 69.5 µM; in test [3], over 100 µM; in test [4], over 100 µM; in test [5] it was over 100 µM; in test [6] it was 1.26 µM; in test [7], 88.2 µM. The compound also yielded an IC50 in test [8] of over 100 µM.
For the compound `COc1ccc(/C=N/NC(=O)c2cc3c([nH]c4ccccc43)c(-c3ccc(O)cc3)n2)cc1`, the IC50 in test [1] was 9.82 µM; in test [3], 87.4 µM; in test [4], over 100 µM; in test [5], 62 µM; in test [6] it was 0.37 µM; in test [7], 3.85 µM. In test [8], this compound came in with an IC50 of 95.6 µM.

By IC50 is commonly meant the concentration needed to halve the response being measured.

Source of the values: ChEMBL document CHEMBL1914299, “Synthesis and antitumor activity of β-carboline 3-(substituted-carbohydrazide) derivatives” (Bioorg Med Chem, 2011).
